Calls of active or inactive are those of the source. The rule behind the calls is not given here.
Key:
[1] = Antioxidant activity assessed as inhibition of oxidation of chromogen (ABTS) measured per mmol/L of product by total antioxidant assay; assay type: functional
Method in brief: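 Total antioxidant status kit: inhibition of ABTS oxidation by metmyoglobin and hydrogen peroxide, followed at 600 nm absorbance; antioxidant ability proportional to absorbance reduction, expressed as mM. Compounds tested at 1 mmol/L.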

VSMC = test: Displacement of [125I]angiotensin II from angiotensin 2 receptor in Wistar rat VSMC cells by gamma-counter; assay type: cell-based; design: concentration or dose not given beside the values
Method in brief: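 Rat aortic VSMC (collagenase-derived primary cultures, passages 3-5) resuspended in Tris-glucose-NaCl buffer pH 7.4 at 0.5 μg/μL protein; 125 μg protein incubated 45 min with 0.15 nM 125I-angiotensin II plus compound. Bound separated by centrifugation, pellet washed with cold 0.15 M NaCl, gamma counted; nonspecific binding with 10^-4 M angiotensin II.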

Rattus norvegicus [2] = test: Plasma concentration in po dosed Wistar rat assessed as EXP-3174 level after 4 weeks; assay type: ADME, organism-based; settings: in vivo, 672 h
Method in brief: (§1)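 Separate groups of Wistar rats dosed in drinking water for 4 weeks (n = 4-6 per group), then sacrificed and plasma analyzed by HPLC-MS/MS (triple quadrupole, electrospray), isocratic MeOH/water with 0.1% formic acid, 40 °C. Two plasma samples per animal; mean ± SEM.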

Rattus norvegicus [3] = test: Plasma concentration in po dosed Wistar rat assessed as losartan level after 4 weeks; assay type: ADME, organism-based; settings: in vivo, 672 h; method in brief: as §1
Rattus norvegicus [4] = test: Antihypertensive activity in L-NAME-induced Wistar rat assessed as decrease in blood LDH level at 20 mg/kg/day, po for last 4 weeks measured after 8 weeks; assay type: functional
Method in brief: (§2)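 Two-month-old male Wistar rats given L-NAME in drinking water (20 mg/kg/day) for 8 weeks. From week 4, treatment is given daily in drinking water during 12.00–18.00 h, at the dose stated in the line. Ten rats per group. Sacrificed under halothane between 9.00 and 10.00 h. Serum is measured on an automatic analyzer. Mean ± SEM, nonparametric statistics.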

Rattus norvegicus [5] = test: Antihypertensive activity in L-NAME-induced Wistar rat assessed as decrease in blood glucose level at 20 mg/kg/day, po for last 4 weeks measured after 8 weeks; assay type: functional; method in brief: as §2
Rattus norvegicus [6] = test: Antihypertensive activity in L-NAME-induced Wistar rat assessed as decrease in blood cholesterol level at 20 mg/kg/day, po for last 4 weeks measured after 8 weeks; assay type: functional; method in brief: as §2
Rattus norvegicus [7] = test: Antihypertensive activity in Wistar rat assessed as normalization of L-NAME-induced aorta thickness at 10 mg/kg/day, po for 4 weeks; assay type: functional, organism-based
Method in brief: (§3)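 L-NAME (20 mg/kg/day, drinking water, 8 weeks) hypertensive two-month-old male Wistar rats; treatments in drinking water daily for the last 4 weeks. Systolic pressure by tail-cuff in conscious animals. At sacrifice heart weighed (corrected to body weight); aortic rings from descending thoracic aorta, formaldehyde-flushed, media thickness by planimetry. Mean ± SEM of 10 rats.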

Rattus norvegicus [8] = test: Antihypertensive activity in Wistar rat assessed as normalization of L-NAME-induced heart weight at 20 mg/kg/day, po for 4 weeks in presence of L-NAME; assay type: functional, organism-based; settings: 28 mg/kg, in the assay text read “28 mg/kg/day” for “20 mg/kg/day”; method in brief: as §3
Rattus norvegicus [9] = test: Antihypertensive activity in L-NAME-induced Wistar rat assessed as decrease in blood ALT level at 20 mg/kg/day, po for last 4 weeks measured after 8 weeks; assay type: functional; method in brief: as §2
Rattus norvegicus [10] = test: Antihypertensive activity in Wistar rat assessed as normalization of L-NAME-induced systolic blood pressure at 20 mg/kg/day, po for 4 weeks; assay type: functional, organism-based; settings: Artery; method in brief: as §3
Rattus norvegicus [11] = test: Antihypertensive activity in L-NAME-induced Wistar rat assessed as decrease in blood creatinine level at 20 mg/kg/day, po for last 4 weeks measured after 8 weeks; assay type: functional; method in brief: as §2
Rattus norvegicus [12] = test: Antihypertensive activity in Wistar rat assessed as normalization of L-NAME-induced systolic blood pressure at 10 mg/kg/day, po for 4 weeks; assay type: functional, organism-based; settings: Artery; method in brief: as §3
Rattus norvegicus [13] = test: Antihypertensive activity in L-NAME-induced Wistar rat assessed as decrease in blood calcium level at 20 mg/kg/day, po for last 4 weeks measured after 8 weeks; assay type: functional; method in brief: as §2
Rattus norvegicus [14] = test: Antihypertensive activity in L-NAME-induced Wistar rat assessed as decrease in blood protein level at 20 mg/kg/day, po for last 4 weeks measured after 8 weeks; assay type: functional; method in brief: as §2
Rattus norvegicus [15] = test: Antihypertensive activity in L-NAME-induced Wistar rat assessed as decrease in blood […] level at 20 mg/kg/day, po for last 4 weeks measured after 8 weeks; assay type: functional; method in brief: as §2
Rattus norvegicus [16] = test: Antihypertensive activity in L-NAME-induced Wistar rat assessed as decrease in blood Na+ level at 20 mg/kg/day, po for last 4 weeks measured after 8 weeks; assay type: functional; method in brief: as §2
Rattus norvegicus [17] = test: Antihypertensive activity in L-NAME-induced Wistar rat assessed as decrease in blood triglyceride level at 20 mg/kg/day, po for last 4 weeks measured after 8 weeks; assay type: functional; method in brief: as §2
Rattus norvegicus [18] = test: Antihypertensive activity in L-NAME-induced Wistar rat assessed as decrease in blood AST level at 20 mg/kg/day, po for last 4 weeks measured after 8 weeks; assay type: functional; method in brief: as §2
Rattus norvegicus [19] = test: Antihypertensive activity in L-NAME-induced Wistar rat assessed as decrease in blood urea level at 20 mg/kg/day, po for last 4 weeks measured after 8 weeks; assay type: functional; method in brief: as §2
Rattus norvegicus [20] = test: Antihypertensive activity in L-NAME-induced Wistar rat assessed as decrease in blood urea level at 28 mg/kg/day, po for last 4 weeks measured after 8 weeks; assay type: functional; method in brief: as §2
Rattus norvegicus [21] = test: Antihypertensive activity in L-NAME-induced Wistar rat assessed as decrease in blood cholesterol level at 28 mg/kg/day, po for last 4 weeks measured after 8 weeks; assay type: functional; method in brief: as §2
Rattus norvegicus [22] = test: Antihypertensive activity in L-NAME-induced Wistar rat assessed as decrease in blood creatinine level at 28 mg/kg/day, po for last 4 weeks measured after 8 weeks; assay type: functional; method in brief: as §2
[23] = Solubility in water assessed as nonhydrolzed drug level after 2 days; assay type: physicochemical; settings: read-out: Activity
Rattus norvegicus [24] = test: Antihypertensive activity in L-NAME-induced Wistar rat assessed as decrease in blood […] level at 28 mg/kg/day, po for last 4 weeks measured after 8 weeks; assay type: functional; method in brief: as §2
Rattus norvegicus [25] = test: Antihypertensive activity in L-NAME-induced Wistar rat assessed as decrease in blood AST level at 28 mg/kg/day, po for last 4 weeks measured after 8 weeks; assay type: functional; method in brief: as §2
Rattus norvegicus [26] = test: Plasma concentration in po dosed Wistar rat assessed as 3-(3,4-Dihydroxy-phenyl)propionic Acid 2-butyl-5-chloro-3-[2'-(2H-tetrazol-5-yl)-biphenyl-4-ylmethyl]-3H-imidazol-4-ylmethylester level after 4 weeks; assay type: ADME, organism-based; settings: in vivo, 672 h; method in brief: as §1
Rattus norvegicus [27] = test: Antihypertensive activity in Wistar rat assessed as normalization of L-NAME-induced fibronectin content in vessel walls at 28 mg/kg/day, po for 4 weeks in presence of losartan; assay type: functional, organism-based
Method in brief: (§4)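 Male Wistar rats on L-NAME in drinking water (20 mg/kg/day) for 8 weeks, treatments in drinking water for the last 4 weeks. Thoracic aorta lysates run on SDS-PAGE and Western blotted for collagen type I, fibronectin or HNE-lysine, with β-tubulin as loading control; ECL detection, densitometry. Expressed as percent of basal; mean ± SEM of 10 experiments.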

Rattus norvegicus [28] = test: Antihypertensive activity in L-NAME-induced Wistar rat assessed as decrease in blood triglyceride level at 28 mg/kg/day, po for last 4 weeks measured after 8 weeks; assay type: functional; method in brief: as §2
Rattus norvegicus [29] = test: Antihypertensive activity in L-NAME-induced Wistar rat assessed as decrease in blood calcium level at 28 mg/kg/day, po for last 4 weeks measured after 8 weeks; assay type: functional; method in brief: as §2
Rattus norvegicus [30] = test: Antihypertensive activity in L-NAME-induced Wistar rat assessed as decrease in blood protein level at 28 mg/kg/day, po for last 4 weeks measured after 8 weeks; assay type: functional; method in brief: as §2
Rattus norvegicus [31] = test: Antihypertensive activity in Wistar rat assessed as normalization of L-NAME-induced heart weight at 28 mg/kg/day, po for 4 weeks in presence of L-NAME; assay type: functional, organism-based; method in brief: as §3
Rattus norvegicus [32] = test: Antihypertensive activity in L-NAME-induced Wistar rat assessed as decrease in blood ALT level at 28 mg/kg/day, po for last 4 weeks measured after 8 weeks; assay type: functional; method in brief: as §2
Rattus norvegicus [33] = test: Antihypertensive activity in L-NAME-induced Wistar rat assessed as decrease in blood glucose level at 28 mg/kg/day, po for last 4 weeks measured after 8 weeks; assay type: functional; method in brief: as §2
Rattus norvegicus [34] = test: Antihypertensive activity in Wistar rat assessed as normalization of L-NAME-induced collagen 1 level in vessel walls at 28 mg/kg/day, po for 4 weeks in presence of losartan; assay type: functional, organism-based; method in brief: as §4
Rattus norvegicus [35] = test: Antihypertensive activity in Wistar rat assessed as normalization of L-NAME-induced systolic blood pressure at 28 mg/kg/day, po for 4 weeks; assay type: functional, organism-based; settings: Artery; method in brief: as §3
Rattus norvegicus [36] = test: Antihypertensive activity in L-NAME-induced Wistar rat assessed as decrease in blood LDH level at 28 mg/kg/day, po for last 4 weeks measured after 8 weeks; assay type: functional; method in brief: as §2
Rattus norvegicus [37] = test: Antihypertensive activity in Wistar rat assessed as normalization of L-NAME-induced HNE-lysine accumulation in vessel walls at 28 mg/kg/day, po for 4 weeks in presence of losartan; assay type: functional, organism-based; method in brief: as §4
Rattus norvegicus [38] = test: Antihypertensive activity in L-NAME-induced Wistar rat assessed as decrease in blood Na+ level at 28 mg/kg/day, po for last 4 weeks measured after 8 weeks; assay type: functional; method in brief: as §2

Structure (SMILES): CCCCc1nc(Cl)c(COC(=O)C2(C)CCc3c(C)c(O)c(C)c(C)c3O2)n1Cc1ccc(-c2ccccc2-c2nnn[nH]2)cc1 (stereo not given)
- Activity [1]: 0.25 mmol/L
- Activity (VSMC): 68%

Structure (SMILES): CCCCc1nc(Cl)c(COC(=O)Cc2cc(C(C)(C)C)c(O)c(C(C)(C)C)c2)n1Cc1ccc(-c2ccccc2-c2nnn[nH]2)cc1
- Activity [1]: 0.16 mmol/L
- Activity (VSMC): 65%

Structure (SMILES): CCCCc1nc(Cl)c(CO)n1Cc1ccc(-c2ccccc2-c2nn[nH]n2)cc1 [LOSARTAN]
- concentration (Rattus norvegicus [2]): 39 nM
- concentration (Rattus norvegicus [3]): 24.4 nM

Structure (SMILES): CCCCc1ncc(COC(=O)c2cc(OC)c(O)c(OC)c2)n1Cc1ccc(-c2ccccc2-c2nnn[nH]2)cc1
- Activity [1]: 0.31 mmol/L
- Activity (VSMC): 66%

Structure (SMILES): CCCCc1ncc(COC(=O)Cc2cc(C(C)(C)C)c(O)c(C(C)(C)C)c2)n1Cc1ccc(-c2ccccc2-c2nnn[nH]2)cc1
- Activity [1]: 0.24 mmol/L
- Activity (VSMC): 77%

Structure (SMILES): CCCCc1ncc(COC(=O)C2(C)CCc3c(C)c(O)c(C)c(C)c3O2)n1Cc1ccc(-c2ccccc2-c2nnn[nH]2)cc1 (stereo not given)
- Activity [1]: 0.27 mmol/L
- Activity (VSMC): 65%

Structure (SMILES): CCCCc1nc(Cl)c(CO)n1Cc1ccc(-c2ccccc2-c2nnn[nH]2)cc1 [LOSARTAN]
- Activity [1]: 0.04 mmol/L
- Activity (Rattus norvegicus [4]): 622 IU/L
- Activity (Rattus norvegicus [5]): 149 mg/dL
- Activity (VSMC): 53%
- Activity (Rattus norvegicus [6]): 48 mg/dL
- Activity (Rattus norvegicus [7]): inactive
- Activity (Rattus norvegicus [8]): Active
- Activity (Rattus norvegicus [9]): 24 IU/L
- Activity (Rattus norvegicus [10]): Active
- Activity (Rattus norvegicus [11]): 0.42 mg/dL
- Activity (Rattus norvegicus [12]): inactive
- Activity (Rattus norvegicus [13]): 8.3 mg/dL
- Activity (Rattus norvegicus [14]): 5 g/dL
- Activity (Rattus norvegicus [15]): 4.7 mmol/L
- Activity (Rattus norvegicus [16]): 151 mmol/L
- Activity (Rattus norvegicus [17]): 65 mg/dL
- Activity (Rattus norvegicus [18]): 91 IU/L
- Activity (Rattus norvegicus [19]): 24 mg/dL

Structure (SMILES): CCCCc1nc(Cl)c(COC(=O)CCc2ccc(O)c(O)c2)n1Cc1ccc(-c2ccccc2-c2nnn[nH]2)cc1
- Activity [1]: 0.31 mmol/L
- Activity (Rattus norvegicus [20]): 24 mg/dL
- Activity (VSMC): 59%
- Activity (Rattus norvegicus [21]): 52 mg/dL
- Activity (Rattus norvegicus [22]): 0.42 mg/dL
- remaining at 48 h [23]: 95.9%
- concentration (Rattus norvegicus [2]): 13 nM
- Activity (Rattus norvegicus [24]): 4.6 mmol/L
- Activity (Rattus norvegicus [7]): inactive
- concentration (Rattus norvegicus [3]): 8 nM
- Activity (Rattus norvegicus [8]): Active
- Activity (Rattus norvegicus [25]): 83 IU/L
- concentration (Rattus norvegicus [26]): 171 nM
- Activity (Rattus norvegicus [27]): Active
- Activity (Rattus norvegicus [28]): 52 mg/dL
- Activity (Rattus norvegicus [29]): 8.6 mg/dL
- Activity (Rattus norvegicus [30]): 4.5 g/dL
- Activity (Rattus norvegicus [31]): Active
- Activity (Rattus norvegicus [32]): 24 IU/L
- Activity (Rattus norvegicus [33]): 154 mg/dL
- Activity (Rattus norvegicus [34]): Active
- Activity (Rattus norvegicus [35]): Active
- Activity (Rattus norvegicus [36]): 561 IU/L
- Activity (Rattus norvegicus [37]): Active
- Activity (Rattus norvegicus [38]): 151 mmol/L
